From PMC4681580 (Journal of immunology (Baltimore, Md. : 1950), 2015) come the findings set out here.

No end group written: not given here.

In one experiment the target is T1, rTAP1/TAP2a(E218M) (Rattus norvegicus, UniProt P36370+P36372, E218M).
T1 sequence (P36370 1-725): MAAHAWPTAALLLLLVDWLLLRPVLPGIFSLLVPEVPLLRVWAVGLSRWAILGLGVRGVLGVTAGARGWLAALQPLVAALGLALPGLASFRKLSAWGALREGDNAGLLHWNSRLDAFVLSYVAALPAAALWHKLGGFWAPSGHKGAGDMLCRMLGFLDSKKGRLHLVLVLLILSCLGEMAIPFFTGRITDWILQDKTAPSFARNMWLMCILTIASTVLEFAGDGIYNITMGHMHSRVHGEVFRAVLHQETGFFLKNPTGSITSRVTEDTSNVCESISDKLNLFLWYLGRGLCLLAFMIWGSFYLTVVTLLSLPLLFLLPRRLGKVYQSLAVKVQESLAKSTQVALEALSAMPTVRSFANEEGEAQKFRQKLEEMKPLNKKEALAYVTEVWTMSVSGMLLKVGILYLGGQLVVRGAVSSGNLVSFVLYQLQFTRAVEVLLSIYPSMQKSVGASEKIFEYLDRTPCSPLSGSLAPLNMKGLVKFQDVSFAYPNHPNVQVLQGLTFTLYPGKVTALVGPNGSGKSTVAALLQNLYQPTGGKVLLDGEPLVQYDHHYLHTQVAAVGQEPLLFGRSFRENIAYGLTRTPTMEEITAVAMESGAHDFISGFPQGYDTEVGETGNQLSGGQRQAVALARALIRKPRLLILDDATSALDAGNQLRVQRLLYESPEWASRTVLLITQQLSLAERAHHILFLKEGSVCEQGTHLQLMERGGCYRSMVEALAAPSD
T1 sequence (P36372 1-703 E218M): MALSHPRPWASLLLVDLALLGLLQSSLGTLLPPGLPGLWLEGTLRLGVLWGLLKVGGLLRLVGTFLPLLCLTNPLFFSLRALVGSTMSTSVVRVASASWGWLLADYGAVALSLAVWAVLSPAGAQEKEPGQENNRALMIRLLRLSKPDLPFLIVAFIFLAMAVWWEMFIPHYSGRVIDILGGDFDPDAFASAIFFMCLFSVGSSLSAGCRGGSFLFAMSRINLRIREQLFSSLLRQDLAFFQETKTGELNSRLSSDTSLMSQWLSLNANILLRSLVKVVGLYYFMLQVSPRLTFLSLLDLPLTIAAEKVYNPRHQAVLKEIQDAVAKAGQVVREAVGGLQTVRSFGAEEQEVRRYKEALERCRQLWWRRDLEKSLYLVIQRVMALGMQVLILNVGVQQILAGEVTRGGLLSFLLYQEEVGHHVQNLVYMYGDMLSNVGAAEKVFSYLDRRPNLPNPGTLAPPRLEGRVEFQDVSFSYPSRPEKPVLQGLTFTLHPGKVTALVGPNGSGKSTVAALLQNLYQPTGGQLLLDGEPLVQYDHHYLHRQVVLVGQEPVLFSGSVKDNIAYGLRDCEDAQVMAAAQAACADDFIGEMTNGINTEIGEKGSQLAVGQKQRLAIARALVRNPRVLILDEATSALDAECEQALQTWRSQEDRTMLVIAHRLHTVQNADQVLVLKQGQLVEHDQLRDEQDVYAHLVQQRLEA
Kind of experiment: Peptide transport assay, E218M mutant. The format is biochemical. The note with it: FITC-labeled peptide 1 μM, 37 °C, 5 min, with or without 5 mM ATP. Put shortly:
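Sf21 cells were grown to confluence and infected with baculoviruses (MOI 5–20) expressing His-tagged rTAP1 and Flag-tagged rTAP2 variants; microsomes were made after 72 h. Lysis was in 1% NP40, and glycosylated peptide was recovered on Con A-Sepharose. Fluorescence was read in triplicate to give +ATP/−ATP ratios, normalized to wild type (100%) and TAP-free microsomes (0%). Paired two-tailed t-tests were applied.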

Another experiment deals with T2, rTAP1/TAP2a (wild type) (Rattus norvegicus, UniProt P36370+P36372).
T2 sequence (P36370 1-725): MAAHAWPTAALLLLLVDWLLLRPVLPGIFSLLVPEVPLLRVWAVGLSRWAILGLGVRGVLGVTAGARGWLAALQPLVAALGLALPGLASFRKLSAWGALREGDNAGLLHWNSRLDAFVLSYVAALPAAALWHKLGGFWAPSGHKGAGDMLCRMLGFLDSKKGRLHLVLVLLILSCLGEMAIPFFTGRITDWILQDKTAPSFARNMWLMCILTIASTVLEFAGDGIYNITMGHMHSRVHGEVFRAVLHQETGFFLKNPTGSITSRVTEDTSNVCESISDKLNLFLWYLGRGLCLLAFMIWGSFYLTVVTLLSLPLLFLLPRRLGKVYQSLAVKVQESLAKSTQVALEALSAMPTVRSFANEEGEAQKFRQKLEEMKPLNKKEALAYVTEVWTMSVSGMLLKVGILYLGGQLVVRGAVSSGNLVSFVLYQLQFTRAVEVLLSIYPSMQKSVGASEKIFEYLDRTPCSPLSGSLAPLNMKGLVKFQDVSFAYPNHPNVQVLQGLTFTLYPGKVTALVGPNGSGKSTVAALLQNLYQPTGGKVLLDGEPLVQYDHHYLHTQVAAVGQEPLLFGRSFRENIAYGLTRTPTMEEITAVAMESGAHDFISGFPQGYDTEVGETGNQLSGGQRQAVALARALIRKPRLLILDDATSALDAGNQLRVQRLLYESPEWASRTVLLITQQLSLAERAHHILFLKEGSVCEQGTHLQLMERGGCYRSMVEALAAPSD
T2 sequence (P36372 1-703): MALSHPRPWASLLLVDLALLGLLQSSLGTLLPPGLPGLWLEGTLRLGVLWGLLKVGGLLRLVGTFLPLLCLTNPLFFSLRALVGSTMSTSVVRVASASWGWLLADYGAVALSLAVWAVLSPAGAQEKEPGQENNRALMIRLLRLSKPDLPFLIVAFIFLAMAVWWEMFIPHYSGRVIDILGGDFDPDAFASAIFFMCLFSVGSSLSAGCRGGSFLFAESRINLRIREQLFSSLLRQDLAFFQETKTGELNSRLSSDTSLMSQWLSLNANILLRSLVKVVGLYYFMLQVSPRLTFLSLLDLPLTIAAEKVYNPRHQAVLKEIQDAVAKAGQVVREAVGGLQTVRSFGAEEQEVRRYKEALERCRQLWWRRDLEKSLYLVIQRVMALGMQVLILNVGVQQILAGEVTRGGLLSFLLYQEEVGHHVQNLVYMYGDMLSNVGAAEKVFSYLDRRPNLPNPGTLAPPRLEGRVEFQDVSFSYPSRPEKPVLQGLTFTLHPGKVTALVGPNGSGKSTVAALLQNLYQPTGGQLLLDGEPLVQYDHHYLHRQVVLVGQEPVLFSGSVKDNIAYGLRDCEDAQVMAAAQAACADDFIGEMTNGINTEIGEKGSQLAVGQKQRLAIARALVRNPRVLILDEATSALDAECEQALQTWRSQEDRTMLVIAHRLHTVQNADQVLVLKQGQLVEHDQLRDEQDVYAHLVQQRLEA
Put plainly: Competitive inhibition of TC6R crosslinking, wild type TAP. The format is binding. A digest of the protocol: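 Rat TAP1/TAP2a expressed in baculovirus-infected Sf21 microsomes. Microsomes were incubated with 1 μM FITC-lysine peptide with Cys at position 6, plus unlabeled competitor peptide, on ice for 10 min in PBS pH 7.4. BMOE was added (0.2 mM final) for 10 min at room temperature and quenched with 10 mM DTT. Products were resolved by SDS-PAGE and fluorescence imaged at 520 nm.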

Regarding TVDNK*TAYV, the “effect of mutation on transport efficiency versus wild type” value at rTAP1/TAP2a(E218M) is reported as “did not significantly affect”.
What is called IC50 is the concentration that gives 50% inhibition. Consider RYWANATKSR [RR], for which, at rTAP1/TAP2a (wild type), the concentration for half-maximal inhibition (IC50) worked out at 300 nM.
